An excerpt weighted towards active compounds, which were near 2.9% of everything screened.
CendR NRP1 mod – modulators of CendR peptide binding to human neuropilin-1 | O14786 | FAM-RPARPAR peptide binding to NRP-1, fluorescence polarization | inhibition, % at 25 µM | 360,000 compounds, 0.85% hits | AID 602438;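 active means inhibition or corrected inhibition above about 18%, plus a signal ratio from 0.5 to 1.5, limit read from the data, passing the limit was not always enough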
CRFBP-R2 block – blocks CRF-induced signaling of the CRF-BP/CRF-R2 complex; HEK293 CRF-R2/CRF-BP, CRF-induced calcium fluorescence; inhibition, % at 11.8 µM; 350,000 compounds, 0.59% hits;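 active means inhibition of the ligand-induced calcium signal above about 50% at the single tested concentration, limit read from the data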
KLK7 zymogen act – activators of human kallikrein-7 zymogen. P49862. purified proKLK7, EDANS-DABCYL substrate fluorescence; 100% is mature enzyme control, 0% vehicle. activation, % at 7 µM. 370,000 compounds, 0.9% hits;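 active means activation above the mean of all tested compounds plus 3 SD, computed per campaign excluding outliers beyond control limits, cut at about 13% in these data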
Target sequence (P49862 whole entry, looked up): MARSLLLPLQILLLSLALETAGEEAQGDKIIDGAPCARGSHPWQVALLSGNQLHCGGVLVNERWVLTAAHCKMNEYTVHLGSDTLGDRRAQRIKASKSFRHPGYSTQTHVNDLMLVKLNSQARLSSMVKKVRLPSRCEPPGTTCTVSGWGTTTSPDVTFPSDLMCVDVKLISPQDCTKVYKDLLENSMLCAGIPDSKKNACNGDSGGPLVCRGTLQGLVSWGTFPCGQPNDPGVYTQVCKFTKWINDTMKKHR
DDE Tn6 FP inh – disrupts Tn6 cyclic peptide binding to fibrin D-Dimer-E complex; P02675; Fibrin DD(E) TRITC-Tn6 fluorescence polarization displacement; inhibition, % at 8.3 µM; 370,000 compounds, 0.21% hits;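 active means inhibition above a per-campaign cutoff: mean of compounds within control limits plus 3 SD, cut at about 15% in these data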;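 further: 0% = median of all compound wells on the plate and 100% = blocking peptide control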
CRFR2-BP ag – agonists of human CRF-binding protein/CRF-R2 receptor complex; HEK293 CRF-R2/CRF-BP, calcium dye fluorescence (FLIPR); percent of saturating CRF peptide response; activation, % at 13.2 µM; 350,000 compounds, 0.46% hits; AID 588473;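 active means activation of at least 50%, plus an integration ratio under a set limit after plate pattern correction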;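 further: plate controls were neutral control wells without compound for no effect and CRF at EC100 for full effect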
DDE Tn7 FP inh – inhibitors of Tn7 peptide binding to human fibrin DD(E). AID 720508. inhibition, % at 8.3 µM. 370,000 compounds, 0.13% hits. P02675. FP displacement of FITC-Tn7 peptide from fibrin DD(E); 0% = median of compound wells per plate;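 active means inhibition above the mean of compounds falling within the control limits plus 3 SD of them, cut at about 14% in these data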;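 further: 0% = plate median of compound wells and 100% = 10 µM Aha-Tn7 peptide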
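Test system: human clot-derived fibrin DD(E) complex / Quantity: 2 µM final DD(E) protein / Incubation: 10 min plus 3 h, room temperature / Measured by: fluorescence polarization / Benchmarks: high control of 10 µM Aha-Tn7 peptide / Replicates: singlicate testing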
* hit, by the source's call.

COc1ccc(S[C@]2(C(=O)N3CCN(c4ncccn4)CC3)CC(=O)N(C(=O)c3ccccc3)[C@@H]2c2ccc(OC)cc2)cc1 was read as KLK7 zymogen act 0, DDE Tn6 FP inh 2 and DDE Tn7 FP inh 4.
Screening COc1ccc(-c2nc3scc(-c4ccc(OC)c(OC)c4)c3c(=O)o2)cc1 returned CendR NRP1 mod -14, CRFBP-R2 block 57* and CRFR2-BP ag -1.
CCCCCCc1cc2cc(S(=O)(=O)c3ccc(Cl)cc3)c(=O)oc2cc1O was read as CendR NRP1 mod -5, CRFBP-R2 block -7, KLK7 zymogen act -3, DDE Tn6 FP inh 3, CRFR2-BP ag 44 and DDE Tn7 FP inh -8.
`CC(C)Cc1nnc(NC(=O)CCC(=O)N2CCCCC2)s1` gave CendR NRP1 mod 18*, CRFBP-R2 block 7, KLK7 zymogen act -1, DDE Tn6 FP inh -6, CRFR2-BP ag -1 and DDE Tn7 FP inh -1.
For CN(C)c1ccc(C(=O)OCC(=O)Nc2ccc(S(N)(=O)=O)cc2)cc1 the results were CendR NRP1 mod 39*, CRFBP-R2 block 54*, KLK7 zymogen act 1, DDE Tn6 FP inh 5, CRFR2-BP ag 8 and DDE Tn7 FP inh -3.
Screening O=C(O)c1cnc(-c2ccccc2)nc1Sc1cccc(Cl)c1 returned CendR NRP1 mod -21, CRFBP-R2 block 16, KLK7 zymogen act 1, DDE Tn6 FP inh 7, CRFR2-BP ag 0 and DDE Tn7 FP inh -7.
Screening COCc1[nH]nc2c1C(c1ccc3c(c1)OCO3)N(Cc1ccccc1)C2=O (stereo not drawn) returned KLK7 zymogen act 0, DDE Tn6 FP inh 4 and DDE Tn7 FP inh 4.
`CC(C)C[C@H](NC(=O)c1[nH]cnc1C(=O)N[C@@H](Cc1ccccc1)C(=O)OCc1ccccc1)C(=O)OCc1ccccc1` gave CendR NRP1 mod 20*, CRFBP-R2 block -1, KLK7 zymogen act 0, DDE Tn6 FP inh -8, CRFR2-BP ag 0 and DDE Tn7 FP inh 5.
For COc1ccccc1N1CCN(C(=O)c2cc3c(C)nn(-c4ccccc4)c3s2)CC1 the results were KLK7 zymogen act 0, DDE Tn6 FP inh -9 and DDE Tn7 FP inh 3.
Screening COc1ccccc1-c1nnc(Nc2nc3c(OC)cccc3s2)o1 returned CendR NRP1 mod -10, CRFBP-R2 block 53*, KLK7 zymogen act 0, DDE Tn6 FP inh 0, CRFR2-BP ag 10 and DDE Tn7 FP inh -6.
`CC(=O)CC[C@H]1CC[C@]2(CCCN(Cc3nccn3C)C2)O1` gave KLK7 zymogen act 0, DDE Tn6 FP inh -1 and DDE Tn7 FP inh -6.
For CCOC(=O)c1sc(NC(=O)c2cccc(S(=O)(=O)N3CCN(C)CC3)c2)cc1C the results were CendR NRP1 mod -6, CRFBP-R2 block 67*, KLK7 zymogen act 0, DDE Tn6 FP inh -1, CRFR2-BP ag -2 and DDE Tn7 FP inh 7.
`CN1c2ccccc2C(C)(C)C12CC(c1ccc(S(=O)(=O)N3CCCCC3)cc1)=NO2` (stereo not drawn) gave CendR NRP1 mod 19*, CRFBP-R2 block 2, KLK7 zymogen act 0, DDE Tn6 FP inh 5, CRFR2-BP ag -1 and DDE Tn7 FP inh -7.
For COc1ccc(OC)c2c1C(=O)C(Cl)=C(Cl)C2=O the results were CendR NRP1 mod -15, CRFBP-R2 block 29, KLK7 zymogen act 7, DDE Tn6 FP inh -3, CRFR2-BP ag 0 and DDE Tn7 FP inh 0.
Screening CC(=O)[C@]1(O)Cc2c(O)c3c(c(O)c2[C@@H](O[C@H]2C[C@H](N)[C@H](O)[C@H](C)O2)C1)C(=O)c1ccccc1C3=O returned CRFBP-R2 block -196 and CRFR2-BP ag 212*.
`CCNC(=S)NNC(=O)c1csc(C)c1` gave CendR NRP1 mod -4, CRFBP-R2 block 16, KLK7 zymogen act 0, DDE Tn6 FP inh -5, CRFR2-BP ag -3 and DDE Tn7 FP inh -4.
For O=C(NC1CCC1)c1ccc(C#CC2CC2)c[n+]1[O-] the results were KLK7 zymogen act 0, DDE Tn6 FP inh 1 and DDE Tn7 FP inh -1.
CN(C)c1ccc(C(=O)NNC(=O)c2ccc(Cl)cc2)cc1 was read as CendR NRP1 mod 4, CRFBP-R2 block 68*, KLK7 zymogen act 0, DDE Tn6 FP inh 1, CRFR2-BP ag 0 and DDE Tn7 FP inh -3.
For O=C(O)c1ccc(-c2nc(-c3ccc(Cl)cc3)cs2)cc1 the results were CendR NRP1 mod -17, CRFBP-R2 block 53*, KLK7 zymogen act 0, DDE Tn6 FP inh 6, CRFR2-BP ag -3 and DDE Tn7 FP inh -7.
Screening Nc1ccc(Cc2ccc([N+](=O)[O-])cc2)cc1 returned CendR NRP1 mod 5, CRFBP-R2 block 33, KLK7 zymogen act 1, DDE Tn6 FP inh -5, CRFR2-BP ag -3 and DDE Tn7 FP inh 0.
`CN(c1ccccc1)c1ccc(/C=C(\CCC(=O)O)c2nc3ccccc3s2)cc1[N+](=O)[O-]` gave CendR NRP1 mod -16, CRFBP-R2 block 52*, KLK7 zymogen act 0, DDE Tn6 FP inh -3, CRFR2-BP ag -2 and DDE Tn7 FP inh 5.
Screening COCCNC(=O)c1onc(CSc2ccccc2C)c1C(=O)O returned CendR NRP1 mod 5, CRFBP-R2 block 15, KLK7 zymogen act 1, DDE Tn6 FP inh 22*, CRFR2-BP ag 3 and DDE Tn7 FP inh 5.
`Cn1cccc1/C=N/n1c(-c2ccco2)n[nH]c1=S` gave CendR NRP1 mod -8, CRFBP-R2 block -7, KLK7 zymogen act 1, DDE Tn6 FP inh 2, CRFR2-BP ag 2 and DDE Tn7 FP inh 3.
`O=C(Nc1nc2ccccc2s1)c1cc(-c2ccco2)nc2ccccc12` gave CendR NRP1 mod -35, CRFBP-R2 block -90, KLK7 zymogen act 9, DDE Tn6 FP inh -1, CRFR2-BP ag 0 and DDE Tn7 FP inh -2.
O=C(CCCC(=O)NCC1CCCO1)NCC1CCCO1 (stereo not drawn) was read as CendR NRP1 mod 26*, CRFBP-R2 block 7, KLK7 zymogen act 0, DDE Tn6 FP inh -4, CRFR2-BP ag -2 and DDE Tn7 FP inh -3.
For Cc1ccc(N(CCC(=O)O)S(=O)(=O)c2ccccc2)cc1 the results were CendR NRP1 mod 1, CRFBP-R2 block 1, KLK7 zymogen act 0, DDE Tn6 FP inh 11, CRFR2-BP ag 1 and DDE Tn7 FP inh 0.
Screening COc1ccc(N2C(=O)c3cccc4c(N(C)CCO)ccc(c34)C2=O)cc1 returned CendR NRP1 mod 132, CRFBP-R2 block -57, KLK7 zymogen act -12, DDE Tn6 FP inh -2, CRFR2-BP ag 77* and DDE Tn7 FP inh -2.
For Cc1c[nH]c2cccc(-c3c(Cl)cccc3Cl)c12 the results were KLK7 zymogen act 1, DDE Tn6 FP inh -7 and DDE Tn7 FP inh 3.
